Source: ChEMBL document CHEMBL1155254, “Diketoacid-genre HIV-1 integrase inhibitors containing enantiomeric arylamide functionality” (Bioorg Med Chem, 2009)
pIC50: −log10 of the molar value.

Tests used:
[1] = target: T1, Human immunodeficiency virus type 1 integrase (Human immunodeficiency virus 1, UniProt Q7ZJM1); assay: Inhibition of HIV1 integrase 3'-processing activity expressed in Escherichia coli by PAGE
Procedure, shortened: (§1)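 Recombinant IN expressed in E. coli and purified with 10% glycerol in all buffers. 10 μL reactions held 400 nM IN, 20 nM 5'-end [³²P]-labeled oligonucleotide substrate and inhibitor at various concentrations, with 10% DMSO controls. Buffer was 50 mM MOPS pH 7.2 with 7.5 mM MgCl₂ (final), 30 min at 37 °C. Stopped with EDTA/formamide loading dye.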

[2] = target: T1, Human immunodeficiency virus type 1 integrase; assay: Inhibition of HIV1 integrase strand transfer activity expressed in Escherichia coli by PAGE; procedure, shortened: as §1

T1 sequence (Q7ZJM1 whole entry): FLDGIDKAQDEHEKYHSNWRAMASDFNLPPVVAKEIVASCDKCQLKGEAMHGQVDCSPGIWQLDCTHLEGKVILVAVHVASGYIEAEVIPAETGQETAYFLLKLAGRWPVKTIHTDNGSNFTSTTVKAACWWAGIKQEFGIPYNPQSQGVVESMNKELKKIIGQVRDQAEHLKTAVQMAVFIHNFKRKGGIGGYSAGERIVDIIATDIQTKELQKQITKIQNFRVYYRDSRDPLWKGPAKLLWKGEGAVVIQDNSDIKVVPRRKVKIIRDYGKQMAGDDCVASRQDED

Structure (SMILES)	pIC50 [1]	pIC50 [2]
O=C1c2c(ccc(O)c2O)CN1C1Cc2ccccc2C1	< 3.48	4.64
C[C@@H](c1ccc2ccccc2c1)N1Cc2ccc(O)c(O)c2C1=O	< 3.95	5.34
O=C1c2ccc(O)c(O)c2C(=O)N1[C@@H]1CCc2ccccc21	3.54	4.92
O=C1c2ccc(O)c(O)c2C(=O)N1[C@H]1CCc2ccccc21	3.89	5.74
O=C1c2ccc(O)c(O)c2C(=O)N1Cc1ccc2ccccc2c1	4.74	6.02
O=C1c2c(ccc(O)c2O)CN1Cc1ccc2ccccc2c1	4.62	6.10
C[C@@H](C1CCCc2ccccc21)N1Cc2ccc(O)c(O)c2C1=O (stereo partly specified)	< 3.48	5.05
O=C1c2ccc(O)c(O)c2C(=O)N1[C@@H]1CCCc2ccccc21	< 3.48	4.09
O=C1c2ccc(O)c(O)c2C(=O)N1C1Cc2ccccc2C1	4.43	5.40
C[C@@H](c1ccccc1)N1Cc2ccc(O)c(O)c2C1=O	< 3.48	4.35
C[C@H](c1ccc2ccccc2c1)N1Cc2ccc(O)c(O)c2C1=O	< 3.95	4.62
C[C@H](C1CCCc2ccccc21)N1Cc2ccc(O)c(O)c2C1=O (stereo partly specified)	< 3.48	3.92
C[C@H](c1ccccc1)N1Cc2ccc(O)c(O)c2C1=O	< 3.48	4.00
C[C@@H](c1cccc2ccccc12)N1Cc2ccc(O)c(O)c2C1=O	< 3.95	5.40
C[C@H](C1CCc2ccccc21)N1Cc2ccc(O)c(O)c2C1=O (stereo partly specified)	< 3.48	4.00
O=C1c2ccc(O)c(O)c2C(=O)N1[C@H]1CCCc2ccccc21	3.95	5.00
C[C@H](c1cccc2ccccc12)N1Cc2ccc(O)c(O)c2C1=O	< 3.95	4.32
O=C1c2ccc(O)c(O)c2C(=O)N1Cc1ccccc1		6.41
O=C1c2ccc(O)c(O)c2C(=O)N1CCc1ccccc1	3.80	5.17
O=C1c2ccc(O)c(O)c2C(=O)N1Cc1cccc2ccccc12	3.82	6.14
C[C@@H](C1CCc2ccccc21)N1Cc2ccc(O)c(O)c2C1=O (stereo partly specified)	< 3.48	5.22
